In the library only some 6.7% were active in any assay of this set; here they are far more common.
T cruzi inh: T. cruzi replication inhibition. T. cruzi beta-gal in NIH3T3, luminescence, 90 h. inhibition, % (no concentration beside the values). 300,000 tested, 1.4% active. AID 1885;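 active means mean inhibition across valid replicates above about 55%, limit read from the data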;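 further: signal also drops with host cell toxicity which is not excluded here; 0% = plate median of DMSO wells and 100% = zero luminescence signal; higher percent means less beta-gal luminescence so fewer parasites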
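System: mouse NIH/3T3 fibroblasts infected with β-gal-expressing T. cruzi Tulahuen C4 / Input: NIH/3T3 cells, 5,000 per well / Buffer or medium: Low-serum DMEM with 2% FBS / Probe or stimulus: 5000 reporter trypomastigotes per well / Schedule: ≥90 h infection period, 3 h prior cell attachment / Measured by: GalScreen luminescence, 60 min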
NR3A LBD binder: modulators (binders) of human NR3A ligand-binding domain. NR3A LBD differential scanning fluorimetry, Tm shift; 0% = protein alone, 100% = glycine-bound protein. 340,000 tested, 2.5% active. Tm shift relative to glycine control, % at 25 µM;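 active means melting temperature shift of at least 10% of the positive control shift, at one fixed dose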
CSC inhib: cancer stem cell inhibition; cancer stem cell-like cells viability, luminescence; inhibition, % at 7.5 µM; 300,000 tested, 1.1% active; AID 2717; in the data active means inhibition above about 75%; tested in HMLE shEcad cells
Beta apoptosis: beta cell apoptosis inhibition; INS-1E cytokine-induced death, ATP luminescence, 48 h; percent of positive-control rescue, neutral wells zero; protection from apoptosis, % (concentration not given with the values); 300,000 tested, 0.8% active;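 active means Every replicate reaches about 75%, or at least half do and their mean reaches it too, limit read from the data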;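 further: 0% = cytokine-treated negative control wells and 100% = positive control rescue; higher means more ATP so stronger rescue from cytokine killing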
PREPL inh: inhibits the human prolyl oligopeptidase-like enzyme | Q4J6C6 | recombinant PREPL, fluorescence polarization activity-based probe | inhibition, % at 5.96 µM | 320,000 tested, 0.68% active; in the data active means inhibition above about 43%;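 further: 0% = enzyme with DMSO and 100% = wells lacking enzyme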
CHOP inh: CHOP inhibition in unfolded protein response | CHO-K1 CHOP-promoter luciferase, tunicamycin-induced, 15-18 h | inhibition, % at 10 µM | 220,000 tested, 3.8% active;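 active means compounds that reduced the stress-induced luciferase reporter signal by more than about 70% of percent inhibition, limit read from the data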;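 further: 0% = tunicamycin plus vehicle and 100% = wells without tunicamycin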
* = called active by the depositor; ? = inconclusive; . = no result given.

SMILES	T cruzi inh	NR3A LBD binder	CSC inhib	Beta apoptosis	PREPL inh	CHOP inh
O=[N+]([O-])c1ccc2c(c1)-c1ccccc1C2=NO	.	-0.2	.	.	.	.
COc1ccc(NC(=O)c2cc(S(=O)(=O)N3CCCCC3)c[nH]2)cc1Cl	-4.6	24.8*	-9.0	-11.5	-8.2	.
CC(C)(C)NC(=O)NC(=O)COC(=O)c1ccc(OC(F)F)cc1	3.9	-3.1	-16.2	-7.5	10.1	10.6
COc1ccc(C(=O)CCc2ccccc2)c(O)c1	0.8	1.1	1.0	.	-2.6	.
COc1cc(C2Nc3ccc4ccccc4c3C3=C2C(=O)CC(C)(C)C3)ccc1OC(C)C(=O)O (centres undefined)	-14.4	-1.8	-12.2	-3.1	3.5	.
O=C(NCC1CCN(Cc2cccc(Cl)c2)CC1)Nc1ccc(Cl)cc1	50.1	0.0	9.5	8.7	8.0	.
Cc1ccc(-n2ccc(=O)c(C(=O)Nc3ccc(S(=O)(=O)Nc4onc(C)c4C)cc3)n2)cc1	-14.0	-2.8	4.3	-5.8	4.7	.
Cc1cccc(N2C(=O)CS/C2=N\NC(=O)c2ccc(Br)cc2)c1C	4.0	-15.4	.	.	22.1	11.7
Cc1ccc2ccccc2[n+]1CCCS(=O)(=O)[O-]	10.5	1.7	-8.1	-3.8	0.8	9.9
CC(=O)N1CCc2cc(S(=O)(=O)NCCC3=CCCCC3)ccc21	-13.9	1.7	.	87.5*	-11.4	.
CCN(CC)Cc1nc2c(c(=O)[nH]1)C1(CCCC1)Cc1ccccc1-2	9.4	0.1	9.5	7.8	12.8	84.3*
COc1ccc(CCCN2CCC(CN3CCNC(=O)C3=O)CC2)cc1OC	.	-0.1	.	.	.	.
Oc1ccc(/C=N/N2CCN(C3c4ccccc4-c4ccccc43)CC2)cc1	8.7	5.0	48.5	-5.1	-1.8	8.8
O=C(N/N=C/c1ccc(O)cc1)c1cc(-c2ccc3c(c2)OCO3)n[nH]1	17.7	27.7*	127.4*	10.5	9.8	-1.5
O=C(Nc1cccnc1)C12CC3CC(CC(C3)C1)C2	-2.2	-0.3	-8.6	-3.2	-3.9	9.9
O=C(Nc1ccccc1)C1=C[C@@H](c2csc3ccccc23)C[C@@H](OCc2ccc(CO)cc2)O1	52.2	-0.8	85.6*	14.3	0.1	31.9
CC1(C(=O)N/N=C/c2ccc([N+](=O)[O-])o2)CC1(Br)Br (centres undefined)	50.2	-6.0	-14.5	1.9	-2.2	-15.8
Cc1cccc(N2CCN(C3=NC(=O)C(Cc4ccccc4)S3)CC2)c1 (centres undefined)	8.4	-3.7	-8.8	4.3	-25.1	32.7
C=CCn1c(N)c(C(=O)Nc2ccccc2)c2nc3ccccc3nc21	?	12.9*	-34.3	0.2	18.3	63.6
COc1ccc(Nc2nnc(SCC(=O)Nc3cc(C)on3)s2)cc1	.	1.5	.	.	.	84.9*
CCOC(=O)C1(CCc2ccccc2)CCN(Cc2c(O)cccc2OC)CC1	45.3	-2.6	13.2	20.1	-20.8	72.6*
CN(c1ccccc1)c1ccc(/C=C(\CCC(=O)O)c2nc3ccccc3s2)cc1[N+](=O)[O-]	-13.9	1.1	38.7	3.9	21.2	99.8*
O=C(Nc1cc(Br)c(O)c(Br)c1)c1cccc(NC(=O)c2ccco2)c1	-2.8	22.9*	-13.1	3.0	-1.0	.
N=c1ncn(Cc2ccccc2)c2nc(SCCOc3ccccc3)[nH]c12	-30.9	-3.2	-0.5	-9.1	6.7	27.1
Cc1ccc(-c2cc(C(=O)N(C)Cc3cnn(C)c3C)c3cc(Br)ccc3n2)cc1	5.7	-8.0	18.9	15.0	4.3	8.1
CC(Sc1nc(-c2ccccc2)cc(C(F)(F)F)n1)C(=O)Nc1sc2c(c1C#N)CCC2 (centres undefined)	55.6*	-7.6	-7.8	3.2	-1.8	19.1
CCOC(=O)c1ccc(NC(=O)c2nc[nH]c2C(=O)NC2CCN(C(=O)OC(C)(C)C)CC2)cc1	-4.7	2.6	5.1	2.4	4.7	85.3*
COc1cc(-c2nnc(COc3ccc4ccccc4c3)o2)cc(OC)c1OC	33.4	-1.3	28.5	4.4	18.3	22.6
O=C(Nc1cccc(F)c1)C1CCN(C(=O)c2ccc(Cl)cc2)CC1	-3.5	12.2*	-3.2	-7.0	1.7	15.7

Bioassay records as filed in PubChem.
